ChEMBL document CHEMBL4428077, “Synthesis and Biological Evaluation of N-((1-(4-(Sulfonyl)piperazin-1-yl)cycloalkyl)methyl)benzamide Inhibitors of Glycine Transporter-1” (J Med Chem, 2016)

Experiments:
Rattus norvegicus = experiment: In vivo inhibition of glycine transporter-1 in po dosed Sprague-Dawley rat assessed as increase in CSF glycine level measured 2 hrs post dose by LC-MS/MS analysis; format: functional
Procedure, shortened: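 Drug-naive adult male Sprague-Dawley rats, n = 4-5 per group, given a single oral dose of 0.4, 1.5, 4.7 or 15.7 μmol/kg. Vehicle was 5% Solutol + 10% Captisol in 25 mM PBS, pH 2. At 2 h, rats were killed by CO₂. CSF (50-100 μL) was taken from the cisterna magna, and brain and plasma were also collected. Glycine was measured by LC-MS/MS against a deuterated-glycine internal standard. Results given as % vehicle control (vehicle 30 min post-dose), mean ± SEM. Two-way ANOVA with Tukey test.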

[1] = Drug level in cynomolgus monkey plasma at 10 mg/kg, po measured at 12 hrs post dose by LC-MS/MS analysis; format: ADME, organism-based, Macaca fascicularis
Procedure, shortened: (§1)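 Cynomolgus monkeys (n = 3/group) fitted with subcutaneous CSF ports were dosed orally at 0.4−15.7 μmol/kg in 5% Solutol plus 20% Captisol in 25 mM PBS, pH 2. CSF (about 0.30 mL) and blood were sampled predose and at 0.5, 1, 2, 3, 4, 8, 12 and 24 h. Quantitation limit 1.0 ng/mL; mean ± SD.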

[2] = Drug level in po dosed Sprague-Dawley rat plasma measured 2 hrs post dose by LC-MS/MS analysis; format: ADME, organism-based; details: in vivo
[3] = AUClast in cynomolgus monkey plasma at 1 mg/kg, iv or 5 mg/kg, po measured up to 12 or 24 hrs post dose by LC-MS/MS analysis; format: ADME, organism-based, Macaca fascicularis
Procedure, shortened: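 Single-dose PK in female cynomolgus monkeys, n = 3 per group: 1.5 μmol/kg IV in 5% DMSO/10% Solutol in saline, pH 6.5 (2 mL/kg), or 7.8 μmol/kg PO in 5% Solutol in 20% Captisol, 25 mM PBS, pH 2 (5 mL/kg). Plasma parameters reported as mean ± SD.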

[4] = Protein binding in monkey plasma; details: cynomolgus monkey, read-out: PPB (converted)
[5] = Drug level in cynomolgus monkey CSF at 10 mg/kg, po measured at 0.5 hr post dose by LC-MS/MS analysis; format: ADME, organism-based, Macaca fascicularis, Cerebrospinal fluid; details: read-out: Drug uptake; procedure, shortened: as §1
[6] = Toxicity in cynomolgus monkey assessed as gross behavioral abnormality at 0.3 to 10 mg/kg, po measured up to 24 hrs post dose; format: organism-based, Macaca fascicularis; details: in vivo
Procedure, shortened: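 Cynomolgus monkeys (n = 3/group) received an oral dose of 0.4, 1.5, 4.7 or 15.7 μmol/kg in 5% Solutol/20% Captisol in 25 mM PBS, pH 2. CSF was drawn via subcutaneous ports and blood sampled predose and at 0.5–24 h.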

[7] = Volume of distribution at steady state in Sprague-Dawley rat at 10 mg/kg, po or 2 mg/kg, iv administered as single dose measured up to 24 hrs post dose by LC-MS/MS analysis; format: ADME, organism-based; details: in vivo, read-out: Vdss
Procedure, shortened: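 Groups of three drug-naive adult male Sprague–Dawley rats, single dose: IV 3.1 μmol/kg in 5% DMSO/10% Solutol in saline (5 mL/kg), or PO 15.7 μmol/kg in 5% Solutol/10% Captisol in 25 mM PBS adjusted to pH 2 with HCl. Plasma concentration–time data give the parameters; mean ± SD.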

[8] = Total clearance in cynomolgus monkey at 1 mg/kg, iv or 5 mg/kg, po measured up to 12 or 24 hrs post dose by LC-MS/MS analysis; format: ADME, organism-based, Macaca fascicularis; details: in vivo
Procedure, shortened: (§2)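 Three female cynomolgus monkeys per group, single dose: IV 1.5 μmol/kg in 5% DMSO/10% Solutol in saline, pH 6.5 (2 mL/kg), or PO 7.8 μmol/kg in 5% Solutol in 20% Captisol, 25 mM PBS, pH 2 (5 mL/kg). Parameters come from plasma concentration–time data; mean ± SD.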

[9] = Drug level in cynomolgus monkey plasma at 3 mg/kg, po measured at 4 hrs post dose by LC-MS/MS analysis; format: ADME, organism-based, Macaca fascicularis
Cytochrome P450 2D6 = Cytochrome P450 2D6 (Homo sapiens, UniProt P10635); experiment: Inhibition of CYP2D6 (unknown origin); format: ADME
Cytochrome P450 2C19 = Cytochrome P450 2C19 (Homo sapiens, UniProt P33261); experiment: Inhibition of CYP2C19 (unknown origin); format: ADME
[10] = Volume of distribution at steady state in cynomolgus monkey at 1 mg/kg, iv or 5 mg/kg, po measured up to 12 or 24 hrs post dose by LC-MS/MS analysis; format: ADME, organism-based, Macaca fascicularis; details: in vivo, read-out: Vdss; procedure, shortened: as §2
[11] = Cmax in Sprague-Dawley rat plasma at 10 mg/kg, po administered as single dose by LC-MS/MS analysis; format: ADME, organism-based; design: dose 10 mg/kg, route oral
Procedure, shortened: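 Single-dose PK in drug-naive adult male Sprague−Dawley rats, n = 3 per group: 3.1 μmol/kg IV in 5% DMSO/10% Solutol in saline (5 mL/kg), or 15.7 μmol/kg PO in 5% Solutol/10% Captisol in 25 mM PBS, pH adjusted to 2 with HCl. Plasma parameters reported as mean ± SD.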

[12] = Drug level in cynomolgus monkey CSF at 10 mg/kg, po measured at 24 hrs post dose by LC-MS/MS analysis; format: ADME, organism-based, Macaca fascicularis, Cerebrospinal fluid; details: read-out: Drug uptake; procedure, shortened: as §1

Chain of Cytochrome P450 2C19 (P33261 whole entry): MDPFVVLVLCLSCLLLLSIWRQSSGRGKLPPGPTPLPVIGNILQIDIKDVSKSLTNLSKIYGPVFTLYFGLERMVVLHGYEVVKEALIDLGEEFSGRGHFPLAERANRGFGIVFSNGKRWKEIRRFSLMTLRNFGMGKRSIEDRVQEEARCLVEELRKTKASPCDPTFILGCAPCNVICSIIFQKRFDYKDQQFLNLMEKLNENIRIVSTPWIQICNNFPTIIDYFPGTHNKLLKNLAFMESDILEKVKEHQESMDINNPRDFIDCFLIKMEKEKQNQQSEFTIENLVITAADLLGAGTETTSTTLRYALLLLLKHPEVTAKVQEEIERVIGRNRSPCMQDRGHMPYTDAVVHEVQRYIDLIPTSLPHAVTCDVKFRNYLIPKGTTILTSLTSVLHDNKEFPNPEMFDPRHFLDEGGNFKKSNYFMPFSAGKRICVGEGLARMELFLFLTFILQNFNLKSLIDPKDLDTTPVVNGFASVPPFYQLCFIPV
Chain of Cytochrome P450 2D6 (P10635 whole entry): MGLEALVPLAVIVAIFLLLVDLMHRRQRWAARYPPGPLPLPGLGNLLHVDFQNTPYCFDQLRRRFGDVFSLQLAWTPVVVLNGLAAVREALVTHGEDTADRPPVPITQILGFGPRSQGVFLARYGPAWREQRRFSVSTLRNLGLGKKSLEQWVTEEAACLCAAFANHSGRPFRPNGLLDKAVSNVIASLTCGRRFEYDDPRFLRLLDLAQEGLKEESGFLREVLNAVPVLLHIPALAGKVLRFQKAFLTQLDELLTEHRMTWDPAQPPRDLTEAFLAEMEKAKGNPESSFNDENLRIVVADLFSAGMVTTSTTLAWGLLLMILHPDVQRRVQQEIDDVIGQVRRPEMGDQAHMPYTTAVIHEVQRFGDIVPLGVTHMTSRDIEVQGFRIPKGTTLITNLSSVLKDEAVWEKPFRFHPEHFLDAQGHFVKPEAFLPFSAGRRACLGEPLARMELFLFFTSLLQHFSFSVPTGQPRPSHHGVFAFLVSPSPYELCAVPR

SMILES | ED200 (Rattus norvegicus) [µmol/kg] | concentration at 12 h [1] [ng/mL] | Drug uptake [2] | AUC(0-t) at 24 h [3] [ng·h/mL] | fraction unbound [4] | concentration at 0.5 h [5] [ng/mL] | Activity [6] | Vd [7] [L/kg] | clearance [8] [mL/min/kg] | concentration at 4 h [9] [ng/mL] | IC50 (Cytochrome P450 2D6) [µM] | IC50 (Cytochrome P450 2C19) [µM] | Vd [10] [L/kg] | Cmax [11] [ng/mL] | concentration at 24 h [12] [ng/mL]
Cl.Cn1cc(S(=O)(=O)N2CCN(C3(CNC(=O)c4ccc(C(F)(F)F)cc4Cl)CCC(F)(F)CC3)CC2)nn1 | 1.6 to 4.8 | – | – | – | – | – | – | – | – | – | – | – | – | – | –
CC(NC(=O)c1ccc(C(F)(F)F)cc1Cl)C1(N2CCN(S(=O)(=O)c3cn(C)nn3)CC2)CCC(F)(F)CC1.Cl (single isomer, unassigned; (+)) | – | 135 | Dose-dependent effect | 690 | 0.19 | 1.8 | Non-Toxic | 1.75 | 24.9 | 3.7 | > 7.2 | > 7.2 | 1.93 | 352 | 1.2
